rCAG binder – binders of r(CAG) RNA repeats, primary screen, biochemical, fluorescence | 1.3% of 370,000 active | inhibition, % at 3 µM | r(CAG) RNA repeat, TO-PRO-1 dye displacement fluorescence;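 active means inhibition above the plate cutoff, the mean of all test compounds on that plate plus 3 SD, cut at about 35% in these data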;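 further: 0% = DMSO alone and 100% = 100 µM mitoxantrone as full dye displacement; higher means more dye released from RNA so lower well fluorescence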
NadD inh – inhibitors of S. aureus NadD, primary screen, biochemical, colorimetric, uHTS | inhibition, % at 20 µM | purified NadD enzyme, colorimetric absorbance read-out | 0.78% of 360,000 active | Nicotinate-nucleotide adenylyltransferase NadD (Staphylococcus aureus N315); in the data active means inhibition above about 26%
ABHD5-PLIN5 inh – ABHD5-PLIN5 interaction inhibitors, primary screen, cell lysate, split luciferase complementation, luminescence; Split G. princeps luciferase complementation, 4 h; 0.78% of 360,000 active; AID 602281, 2012; inhibition, % at 4 µM;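 active means inhibition above the mean inhibition across every tested compound plus 3 SD, cut at about 22% in these data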;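 further: 0% = DMSO only wells and the 100% control is not disclosed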
Target sequence (Q00G26 whole entry, looked up): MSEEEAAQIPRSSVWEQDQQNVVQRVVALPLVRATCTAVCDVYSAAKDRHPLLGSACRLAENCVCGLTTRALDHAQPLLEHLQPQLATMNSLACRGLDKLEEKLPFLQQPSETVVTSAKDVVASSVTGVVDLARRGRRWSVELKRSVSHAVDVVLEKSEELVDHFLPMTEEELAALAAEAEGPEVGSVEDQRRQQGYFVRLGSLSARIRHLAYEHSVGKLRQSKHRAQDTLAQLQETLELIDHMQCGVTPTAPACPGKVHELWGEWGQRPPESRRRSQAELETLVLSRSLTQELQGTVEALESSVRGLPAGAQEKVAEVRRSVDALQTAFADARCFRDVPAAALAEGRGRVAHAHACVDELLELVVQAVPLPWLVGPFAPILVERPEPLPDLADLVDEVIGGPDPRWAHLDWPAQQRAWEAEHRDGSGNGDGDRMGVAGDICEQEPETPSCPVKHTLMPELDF
Target sequence (Q8WTS1 whole entry, looked up): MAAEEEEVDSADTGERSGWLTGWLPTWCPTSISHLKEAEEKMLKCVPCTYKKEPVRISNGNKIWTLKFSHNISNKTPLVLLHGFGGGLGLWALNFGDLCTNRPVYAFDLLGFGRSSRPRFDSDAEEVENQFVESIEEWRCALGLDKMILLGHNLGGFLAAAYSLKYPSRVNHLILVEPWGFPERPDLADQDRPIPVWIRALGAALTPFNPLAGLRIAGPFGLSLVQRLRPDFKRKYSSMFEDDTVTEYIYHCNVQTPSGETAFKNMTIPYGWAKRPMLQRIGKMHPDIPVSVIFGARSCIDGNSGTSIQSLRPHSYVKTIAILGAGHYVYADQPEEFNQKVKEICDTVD
HCV core dimer – inhibitors of HCV core protein dimerization, primary screen, biochemical, TR-FRET, high-throughput | TR-FRET GST/Flag-core106 dimerization, 1536-well | inhibition, % at 5 µM | 0.33% of 300,000 active | AID 1899, 2009;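 active means inhibition above the mean of all tested compounds plus 3 SD, set per screening campaign, cut at about 45% in these data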
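System: GST/Flag-tagged HCV core106 proteins. Incubation: compound-protein-antibody incubation 4 h at 22.5 °C. Technique: HTRF with 340 nm excitation, 617/671 nm emission. Medium: KF-containing HEPES buffer, pH 7.45, DTT, CHAPS, BSA. Read-out: inhibition (%) from 671 over 617 nm ratio. Also added: Eu(K)-anti-GST 90 ng/mL plus XL665-anti-Flag 1 µg/mL.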
NadD conf – inhibitors of S. aureus NadD, confirmation, biochemical, colorimetric, single concentration | shares compounds with NadD inh | purified S. aureus NadD, colorimetric enzyme assay | inhibition, % at 20 µM | 13% of 2,000 active | AID 624309, 2012; in the data active means inhibition mostly above about 42%, no sharp cut-off; inactive means mostly below about 42%
* marks the source's active call; other numbers are inactive results; · = no result shown. Sampled rows, rich in hits. Any-hit rate of the full collection: about 2.6%.

SMILES	rCAG binder	NadD inh	ABHD5-PLIN5 inh	HCV core dimer	NadD conf
Nc1ccc(O)c(-c2nc3ccccc3s2)c1	18	63*	-13	82*	23
O=C1N2Cc3ccccc3C2CS(=O)(=O)N1CCc1ccccc1 (centres undefined)	-1	·	·	·	·
Cc1ccc2nc(/C(C#N)=C/c3ccc(-c4cccc([N+](=O)[O-])c4)o3)[nH]c2c1	10	32*	4	2	9
Cn1c(=O)c2c([nH]c(=S)n2Cc2ccc(Cl)cc2)n(C)c1=O	6	32*	-19	7	35
Cc1cc(-n2c(SCC(=O)Nc3ccc(Br)cc3)nc3n[nH]c(C)c3c2=N)ccc1Cl	6	32*	-4	13	10
COc1ccccc1NS(=O)(=O)c1cc(NC(=O)Nc2ccc(Cl)cc2Cl)ccc1N1CCCCC1	13	43*	-5	35	17
Cc1cc(C)c(C(=O)Nc2ccc(S(=O)(=O)Nc3onc(C)c3C)cc2)c(C)c1	14	-4	5	-1	·
Cc1cccc(C)c1-n1nnnc1C(c1ccnc2ccccc12)N1CCN(C/C=C/c2ccccc2)CC1 (centres undefined)	8	5	11	·	·
C/C(=C/CCC(C)[C@H]1CC[C@@]2(C)C3=C(CC[C@]12C)[C@@]1(C)CCC(=O)C(C)(C)[C@@H]1CC3)C(=O)O (some centres undefined)	13	45*	1	18	13
COc1ccc(C2c3[nH]c4ccccc4c3C[C@H]3C(=O)N(c4ccccc4C(=O)N4CCC(C(=O)O)CC4)C(=O)N23)cc1 (some centres undefined)	29	12	-4	2	·
C#Cc1ccc([C@H]2C=C(C(=O)NCc3nc4ccccc4[nH]3)O[C@@H](OCc3ccc(CO)cc3)C2)cc1	22	33*	4	29	46*
Nc1nc2c(-c3ccc([N+](=O)[O-])cc3)nnn2c2ccccc12	4	·	·	·	·
Cc1nc(NC(=O)c2ccccc2)sc1-c1csc(Nc2ccc(Cl)cc2)n1	·	·	·	17	·
Cc1ccc(-c2nc3ccccc3[nH]2)cc1NC(=O)c1sc2cc(Cl)ccc2c1Cl	8	29*	8	19	12
O=C(C=Cc1ccc(Cl)s1)c1ccc(Cl)s1	8	7	21	·	·
COc1cc(/C=N/NC(=O)COc2c(C)cc([N+](=O)[O-])cc2C)ccc1OC(=O)c1ccccc1Br	9	33*	-2	37	-3
COc1ccc(/C=N\NC(=O)c2ccccc2F)cc1COc1ccc(F)cc1F	5	-5	2	2	·
COC(=O)[C@]12C[C@H](CC(=O)NCC34CC5CC(CC(C5)C3)C4)C(=O)N(CCC3=CCCCC3)C1=C[C@H](C(C)(C)C)O[C@@H]2C	2	·	·	·	·
Cc1ccc(-c2cc(C(F)F)n3ncc(C(=O)Nc4c(C)nn(Cc5c(Cl)cccc5Cl)c4C)c3n2)cc1	5	32*	2	11	0
O=C(Nc1nc(C2C3CC4CC(C3)CC2C4)cs1)c1cc2cc([N+](=O)[O-])ccc2oc1=O (centres undefined)	16	35*	-2	5	4
COCCn1c(C)cc(C2=NNC(=Nc3ccc(Cl)cc3Cl)SC2)c1C	29	36*	-5	25	3
Cc1cccc(C)c1Nc1nnc(SC/C(O)=C(\C#N)c2nc3ccccc3[nH]2)s1	25	32*	5	28	69*
N#CC1=C(N)NC(SCC(=O)c2ccc(Cl)cc2)=C(C#N)C12CCCC2	14	33*	-7	4	38
Cc1ccc(-c2cc(C(F)F)n3ncc(C(=O)Nc4c(C)nn(Cc5ccccc5Cl)c4C)c3n2)cc1	2	33*	-2	46*	-2
O=C1c2ccc(-c3ccc(Cl)c(C(F)(F)F)c3)cc2S(=O)(=O)c2cccc(C(=O)N3CCN(c4ccc(Cl)cn4)CC3)c21	13	55*	3	·	7
O=C(CCCN1C(=O)/C(=C/c2cccs2)SC1=S)Nc1ccccc1O	8	-2	3	-9	·
COc1ccc(C2=CCN(C)C(=O)N2c2ccc([N+](=O)[O-])cc2)cc1	8	·	·	·	·
COc1ccc(/C=N/NC(=O)c2cc(Br)ccc2O)cc1Cn1cc(Cl)cn1	31	39*	3	1	38
CC(OC(=O)c1ccc2c(c1)C(=O)N(Cc1ccncc1)C2=O)C(=O)Nc1cccc(Cl)c1Cl (centres undefined)	0	5	-4	14	·
